Experimental data as given in ChEMBL document CHEMBL5576140, “Computational Design of Pore-Forming Peptides with Potent Antimicrobial and Anticancer Activities” (J Med Chem, 2024).
Active and inactive are the calls of the source. The rule behind the calls is not given here.

Legend:
Staphylococcus aureus [1] = test: Antimicrobial activity against Staphylococcus aureus NE163 harboring single transposon insertion mutation in aureolysin at 30 uM incubated for 18 hrs relative to control; assay type: functional
Summary of the method: (§1)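 CA-MRSA USA300 LAC derivative JE2 and single transposon insertion mutants derived from JE2, each lacking an extracellular protease gene, were exposed to peptides up to 30 μM. The read-out was percent growth inhibition. Peptides were dissolved in PBS, and tests were run in triplicate.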

Staphylococcus aureus [2] = test: Depolarization of cytoplasmic membrane in Staphylococcus aureus ATCC 12600 at MIC measured for 45 mins by DiSC3-(5) dye based assay; assay type: functional, organism-based
Summary of the method: (§2)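 Bacteria loaded with membrane-potential dye DiSC3-(5), then treated with peptide at its MIC for the respective strain; depolarization read as rise in dye fluorescence; polymyxin B and levofloxacin as reference antibiotics.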

Escherichia coli [3] = test: Depolarization of cytoplasmic membrane in Escherichia coli ATCC 11775 at MIC measured for 45 mins by DiSC3-(5) dye based assay; assay type: functional, organism-based; summary of the method: as §2
Acinetobacter baumannii [4] = test: Induction of outer membrane permeabilization in Acinetobacter baumannii ATCC 19606 measured for 20 mins by NPN uptake assay; assay type: functional, organism-based
[5] = Stability in human serum assessed as half life at 10 mg/ml by UPLC-MS analysis; assay type: ADME, cell-free
Summary of the method: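 Peptides dissolved in PBS and incubated in 25% human serum. Intact peptide remaining followed over time to at least 6 h; half-life taken as time to 50% stability.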

Staphylococcus aureus [6] = test: Antimicrobial activity against Staphylococcus aureus NE934 harboring single transposon insertion mutation in staphopain B at 30 uM incubated for 18 hrs relative to control; assay type: functional; summary of the method: as §1
Enterococcus faecium = test: Depolarization of cytoplasmic membrane in Enterococcus faecium ATCC 700221 at MIC measured for 45 mins by DiSC3-(5) dye based assay; assay type: functional, organism-based; summary of the method: as §2
Staphylococcus aureus [7] = test: Antimicrobial activity against Staphylococcus aureus NE1740 harboring single transposon insertion mutation in staphopain A at 30 uM incubated for 18 hrs relative to control; assay type: functional; summary of the method: as §1
[8] = Toxicity against reconstructed human skin model assessed as irritation at 50 uM incubated for 1 hr followed by compound washout measured after 42 hrs by MTT assay; assay type: tissue-based, Skin of body
Summary of the method: (§3)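 Reconstructed human epidermis with stratum corneum, per OECD TG 439 skin irritation guideline. Tissues exposed 1 h to peptide at 50 μM, then 42 h post-treatment incubation. Viability read by MTT. Controls were SDS and melittin.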

Acinetobacter baumannii [9] = test: Depolarization of cytoplasmic membrane in Acinetobacter baumannii ATCC 19606 at MIC measured for 45 mins by DiSC3-(5) dye based assay; assay type: functional, organism-based; summary of the method: as §2
Pseudomonas aeruginosa [10] = test: Depolarization of cytoplasmic membrane in Pseudomonas aeruginosa PAO1 at MIC measured for 45 mins by DiSC3-(5) dye based assay; assay type: functional, organism-based; summary of the method: as §2
[11] = Toxicity against reconstructed human skin model assessed as tissue viability at 50 uM incubated for 1 hr followed by compound washout measured after 42 hrs by MTT assay; assay type: tissue-based, Skin of body; conditions: read-out: Activity; summary of the method: as §3
Acinetobacter baumannii [12] = test: Anti-infective activity against Acinetobacter baumannii ATCC 19606 infected in neutropenic CD-1 mouse deep thigh infection model assessed as reduction in bacterial load at 0.18 mg/kg, ip measured after 4 days; assay type: functional, organism-based; conditions: time 4.0 day
Summary of the method: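 Neutropenic mice infected intramuscularly in right thigh with 10⁶ cells per mL A. baumannii ATCC 19606; single intraperitoneal peptide dose at 10× MIC; bacterial load determined 4 days after treatment (euthanized day 8); n = 6 per group from three inocula; one-way ANOVA with Dunnett's test versus untreated.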

Klebsiella pneumoniae [13] = test: Induction of outer membrane permeabilization in Klebsiella pneumoniae ATCC 13883 measured for 20 mins by NPN uptake assay; assay type: functional, organism-based
Summary of the method: (§4)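 Outer-membrane permeabilization of Gram-negative bacteria read as rise in fluorescence of the lipophilic dye NPN, which enters only when outer-membrane integrity is compromised. Peptides applied at their MIC against the respective strain; polymyxin B and levofloxacin as reference antibiotics. Triplicates.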

[14] = Toxicity in neutropenic CD-1 mouse deep thigh infection model infected with Acinetobacter baumannii ATCC 19606 assessed as body weight change at 0.18 mg/kg, ip measured after 4 days; assay type: organism-based; conditions: in vivo, 96 h, time 4 day
Summary of the method: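 Neutropenic mice infected intramuscularly in the right thigh with 10⁶ cells per mL of A. baumannii ATCC 19606. […] Body weight monitored for toxicity. Euthanasia 4 days post-infection (day 8). n = 6 per group, from three inocula.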

Staphylococcus aureus [15] = test: Antimicrobial activity against Staphylococcus aureus NE1506 harboring single transposon insertion mutation in V8 protease at 30 uM incubated for 18 hrs relative to control; assay type: functional; summary of the method: as §1
Escherichia coli [16] = test: Induction of outer membrane permeabilization in Escherichia coli ATCC 11775 measured for 20 mins by NPN uptake assay; assay type: functional, organism-based
[17] = Hemolytic activity against human RBC incubated for 1 hr by microplate reader analysis; assay type: toxicity, cell-based, Erythrocyte; conditions: red blood cells (erythrocytes)
Summary of the method: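 Human red blood cells exposed to peptides up to 50 μM; hemolysis measured, IC50 derived where reached.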

Pseudomonas aeruginosa [18] = test: Induction of outer membrane permeabilization in Pseudomonas aeruginosa PAO1 measured for 20 mins by NPN uptake assay; assay type: functional, organism-based; summary of the method: as §4
Klebsiella pneumoniae [19] = test: Depolarization of cytoplasmic membrane in Klebsiella pneumoniae ATCC 13883 at MIC measured for 45 mins by DiSC3-(5) dye based assay; assay type: functional, organism-based; summary of the method: as §2

## H-KKKKKLKKILKKLFQFINQLDNQLQDIKKKKK-OH
Staphylococcus aureus [1]
  inhibition at 30 µM: < 45%
Staphylococcus aureus [2]
  Activity: Active
Escherichia coli [3]
  Activity: Active
Acinetobacter baumannii [4]
  Activity: inactive
[5]
  half-life at 10 mg/ml: > 6 h
Staphylococcus aureus [6]
  inhibition at 30 µM: < 45%
Enterococcus faecium
  Activity: Active
Staphylococcus aureus [7]
  inhibition at 30 µM: < 45%
[8]
  Activity: Non-Toxic
Acinetobacter baumannii [9]
  Activity: Active
Pseudomonas aeruginosa [10]
  Activity: Active
[11]
  viability at 1 h, 50 µM: 100%
Acinetobacter baumannii [12]
  Activity: inactive
Klebsiella pneumoniae [13]
  Activity: Active
[14]
  Activity: Non-Toxic
Staphylococcus aureus [15]
  inhibition at 30 µM: < 45%
Escherichia coli [16]
  Activity: Active
[17]
  IC50 at 1 h: > 50 µM
Pseudomonas aeruginosa [18]
  Activity: Active
Klebsiella pneumoniae [19]
  Activity: Active
